From PubChem
hDAT+cocaine – modulates human dopamine transporter uptake under cocaine | LLC-PK1 hDAT cells, [14C]-dopamine uptake with cocaine IC80; actives deviate in either direction | B-score at 10 µM | actives 1.3% (n = 110,000) | Q01959;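 active = Z score or B-score, a plate-position-corrected score, falls beyond the plate's 99.7% confidence bounds, in either direction; inactive = both scores lie inside the 99.7% bounds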
Target sequence (Q01959 whole entry, looked up): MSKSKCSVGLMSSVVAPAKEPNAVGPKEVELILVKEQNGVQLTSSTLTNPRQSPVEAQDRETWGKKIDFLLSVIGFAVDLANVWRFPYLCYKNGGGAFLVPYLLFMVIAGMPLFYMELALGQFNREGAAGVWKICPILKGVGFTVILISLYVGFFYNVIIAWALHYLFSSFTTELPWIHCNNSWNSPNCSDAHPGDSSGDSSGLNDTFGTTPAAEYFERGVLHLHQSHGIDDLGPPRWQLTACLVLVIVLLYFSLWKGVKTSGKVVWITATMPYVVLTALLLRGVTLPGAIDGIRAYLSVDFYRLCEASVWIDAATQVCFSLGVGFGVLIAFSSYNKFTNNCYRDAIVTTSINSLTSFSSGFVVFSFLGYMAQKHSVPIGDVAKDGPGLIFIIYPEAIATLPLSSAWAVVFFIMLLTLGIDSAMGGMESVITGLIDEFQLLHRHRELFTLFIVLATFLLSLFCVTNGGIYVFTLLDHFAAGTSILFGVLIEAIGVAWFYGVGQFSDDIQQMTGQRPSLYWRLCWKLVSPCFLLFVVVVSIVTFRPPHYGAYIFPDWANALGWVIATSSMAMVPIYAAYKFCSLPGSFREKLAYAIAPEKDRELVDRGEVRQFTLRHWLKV
Yeast growth inh – yeast BB579 growth reduction in restrictive medium. S. cerevisiae BB579 growth, OD615, 48 h. actives 0.51% (n = 140,000). inhibition, % at 10 µM;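 active = inhibition above a set limit, 3 SD over the mean compound inhibition, cut at about 44% in these data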
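System: Saccharomyces cerevisiae DeaD strain BB579, replicative lifespan model yeast. Buffer or medium: restrictive glucose-based CSMM-D medium. Doses: one dose, 10 µM compound with 0.25% DMSO. Timing: 4 h preincubation and 48 h exposure at 30 °C. Detection: turbidity as optical density at 615 nm. Benchmarks: amphotericin B 10 µg/mL, positive.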
RAM network inh – yeast RAM network inhibition | S. cerevisiae dse1pr::URA3 reporter, 5-FOA growth OD615, 2 d; analog-sensitive cbk1-as2 kinase mutant strain | inhibition, % at 50 µM | actives 1.8% (n = 190,000) | AID 868;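 active = inhibition above a set limit, 3 SD over mean compound inhibition, cut at about 8.4% in these data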;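 note: inhibition rescues growth on 5-FOA so higher OD means more RAM inhibition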
WT yeast gro inh – growth inhibition of WT yeast, mitochondrial fusion screen. mitochondrial fusion phenotypic screen, WT strain. inhibition, % at 10 µM. actives 2.1% (n = 190,000); in the data active = inhibition above about 58%; tested in S. cerevisiae
Measles CPE – protection of cells from measles virus. Measles virus-infected cells, CPE protection, absorbance. protection (pct of control), % at 4 µM. actives 1.5% (n = 140,000). AID 841; in the data active = protection mostly above about 24%, no sharp cut-off; inactive = mostly below about 26%
Yeast lifespan up – yeast lifespan extension; actives 0.68% (n = 130,000); inhibition of the nicotinamide effect, % at 10 µM; S. cerevisiae growth with nicotinamide, OD615; deaD strain in restrictive glucose medium; AID 775;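 active = inhibition above a set limit, placed 3 SD over the median of all compounds, cut at about 26% in these data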
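Assay system: engineered S. cerevisiae DeaD replicative-lifespan strain, galactose-grown log-phase cells; medium: restrictive CSMM-D dextrose medium; also added: nicotinamide, 1.5 mM, co-present with compound; schedule: 48 h compound exposure at 30 °C, humidified; detection: absorbance at 615 nm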
Hits are given with their value; - = inactive; . = not tested or not shown. Shown are actives, neighbours in structure and some others; about 6.1% of the full set was active somewhere.

SMILES	hDAT+cocaine	Yeast growth inh	RAM network inh	WT yeast gro inh	Measles CPE	Yeast lifespan up
CCS(=O)(=O)c1ccc(C(=O)Nc2ccccc2)c(Cl)c1Cl	-	-	-	-	89	-
CCc1ccccc1N1C[C@@]23C=C[C@@H](O2)C(C(=O)OCC(C)C)[C@H]3C1=O (stereo partly specified)	-	-	-	60	-	-
N#CCCN1CCN(C(=S)c2ccc(-c3cccc(Cl)c3)o2)CC1	2.4	-	-	-	-	-
COc1cc(N/C(N)=N/c2nc(C)cc(C)n2)c(OC)cc1Cl	.	.	-	-	.	.
Cc1cccc(-n2ccnc2SCC(=O)Nc2ccc3c(c2)OCCO3)c1	1.8	-	-	-	-	-
CCOC(=O)C1CCCN(C(=O)c2cc3nc(-c4cccc(OC)c4)cc(C(F)(F)F)n3n2)C1 (stereo unspecified)	2.7	-	-	-	-	-
COc1cccc(-c2cc(C(F)(F)F)nc(-n3cncn3)n2)c1	3.3	-	-	-	-	-
COC(=O)C1=C(C)N(c2ccc(C)c(C)c2)/C(=C/c2ccco2)C1=O	.	.	-	-	.	.
CCCC(=O)NNC(=O)c1c(O)c2ccccc2[nH]c1=O	.	.	-	-	.	.
CCn1c2ccc(Cl)cc2c2nc3ccccc3nc21	-	-	-	-	-	-
Cc1ccccc1NC(=S)NC12CN3CN(CN(C3)C1)C2	.	.	-	-	.	.
Cc1cc(S(=O)(=O)N(Cc2ccc(C(C)(C)C)cc2)Cc2cccs2)ccc1-n1cnnn1	.	-	9.3	-	-	-
CCC(COC)NCc1cn(-c2ccc(OC)cc2)nc1-c1cccc(F)c1 (stereo unspecified)	.	.	-	-	.	.
O=C(CSc1nnc(Nc2ccccc2)s1)NN1C(=O)NC2(CCCCC2)C1=O	.	-	-	-	-	-
CC1CC(N(C(=O)c2ccccc2Cl)c2ccccc2)c2ccccc2N1 (stereo unspecified)	.	-	-	67.1	-	-
COc1ccc(C(C)NC(=O)c2ccccc2)cc1 (stereo unspecified)	-	-	-	-	-	83.7
CC1CCC(C(C)C)C(OCC(O)CNC(C)c2ccccc2)C1 (stereo unspecified)	.	.	-	67	.	.
CCOc1cc(C2c3c(oc4cc(C)c(Cl)cc4c3=O)C(=O)N2Cc2ccco2)ccc1O (stereo unspecified)	-	-	8.4	-	-	-
CNC(=S)N(Cc1cc2ccc(OC)cc2[nH]c1=O)CC1CCCO1 (stereo unspecified)	.	.	-	-	.	.
O=C(OCC(=O)N1CCCC1)c1cncc(Br)c1	.	-	-	-	43.1	-
CC(C)C(C)NC(=O)CSc1nnc(-c2c[nH]c3ccccc23)o1 (stereo unspecified)	.	.	-	-	.	.
COC(=O)c1ccc(OCCN2C3=NCCN3c3ccccc32)cc1	-	-	-	-	-	-
O=C(C1=C[C@H](c2csc3ccccc23)C[C@H](OCc2ccc(CO)cc2)O1)N1CCN(Cc2ccccc2)CC1	-	.	-	96.6	.	.
C/C=C/C=C\C(=O)Nc1cccc(C2=NOC3(C2)C[C@@H](C(N)=O)N(C(=O)c2cc([N+](=O)[O-])cc([N+](=O)[O-])c2)C3)c1 (stereo partly specified)	-	.	.	.	.	.
O=C(/C=C/Sc1ccccc1)c1ccc(Cl)cc1	-	-	-	-	-	27.9
SMILES	hDAT+cocaine	Yeast growth inh	RAM network inh	WT yeast gro inh	Measles CPE	Yeast lifespan up
CCOC(=O)N1CCC(NC(=O)C2CCN(c3ccc(N4CCOCC4)nn3)CC2)CC1	-	-	-	-	48	-
C/C(=N\N=C1\NC(=O)C(CC(=O)Nc2ccc(C)c(Cl)c2)S1)C(C)C (stereo unspecified)	.	.	-	-	.	.
Fc1ccc(N/N=C2/CC(c3ccccc3)Oc3ccccc32)c(F)c1 (stereo unspecified)	.	86	-	-	-	-
CCC1(C)Cc2nc3[nH]c(=S)n(-c4ccccc4)c(=O)c3cc2CO1 (stereo unspecified)	.	-	8.5	-	-	-
Cc1ccc(C(NC(=O)C(C)C)c2cc([N+](=O)[O-])c3cccnc3c2O)cc1 (stereo unspecified)	.	86	-	-	-	-
CC(C)CC(=O)Nc1ccc(C(=O)Cn2nc(C(=O)O)c3ccccc3c2=O)cc1	-	-	-	-	31.1	-
COc1ccc(NCc2nc3ccccc3n2CCOc2ccc(C)cc2)cc1	.	92.3	-	71.4	-	-
CSC(=S)N/N=C(\C)c1ccccc1	.	.	-	65	.	.
Cc1ccc(NC(=O)C(C)c2cccc(C(=O)c3ccccc3)c2)cc1O (stereo unspecified)	.	-	8.8	-	-	-
CS(=O)(=O)Nc1ccc2c(c1)C(=O)OC2	-	-	-	-	53	-
Cc1ccc(NC(=O)CN2CCN(CCN=CC3=C(O)CC(c4ccccc4)CC3=O)CC2)cc1 (stereo unspecified)	.	-	-	-	-	60
O=C(C1=C[C@H](c2csc3ccccc23)C[C@H](OCc2ccc(CO)cc2)O1)N1CCN(Cc2ccc3c(c2)OCO3)CC1	-	.	-	97.7	.	.
Cc1cccc(-c2nnc(SCCOc3ccc4c(C)cc(=O)oc4c3)o2)c1	-	-	-	-	-	-
CC(=O)N(Cc1ccco1)Cc1cc2cccc(C)c2n2nnnc12	.	.	-	-	.	.
Cc1ccc(S(=O)(=O)Nc2ccc(=O)n(Cc3ccc(Cl)c(Cl)c3)c2)cc1	-	-	-	-	-	-
CC1CCN(C(=O)c2ccccc2NC(=O)c2cccc(S(=O)(=O)N3CCOCC3)c2)CC1	-	-	-	-	-	-
CC(C)N(Cc1nc(-c2ccccc2)no1)C(=O)CN(C)S(=O)(=O)c1ccccc1	-	-	8.7	-	-	-
O=C(COc1ccc([N+](=O)[O-])cc1)NCc1ccncc1	.	.	-	-	.	.
CCOC(=O)/C(=N\Nc1ccc(Cl)cc1)c1csc(Nc2ccccc2)n1	-	-	-	-	-	-
COc1ccccc1N1CCN(C(=O)c2oc3cc(C)cc(C)c3c2C)CC1	-	-	-	76	-	.
COc1ccc(C2CC(c3cccs3)=NN2S(=O)(=O)c2ccc(C)cc2)cc1 (stereo unspecified)	-	.	.	.	.	.
CCOC(=O)c1c(NC(NC(=O)C(C)C)C(Cl)(Cl)Cl)sc2c1CCC2 (stereo unspecified)	.	-	-	66	-	-
COc1cccc(/C=N/N2CCN(C)CC2)c1	.	-	-	-	-	-
COc1ccc(C2CC(c3ccccc3)=NN2C(=O)COC(=O)C2CC2)cc1 (stereo unspecified)	.	-	-	-	-	-
Cc1ccc(C)n1-c1c(C(=O)NN)cnn1-c1ccccc1	.	.	-	-	.	.
SMILES	hDAT+cocaine	Yeast growth inh	RAM network inh	WT yeast gro inh	Measles CPE	Yeast lifespan up
CCCn1nc2cc(C(=O)NCc3ccc(C)cc3)ccc2c1OCC	-	-	-	-	84	-
O=C(O)C1CC(=O)N(c2ccc(OCc3ccccc3)cc2)C1 (stereo unspecified)	-	-	-	-	-	-
COc1ccc(C)cc1N(CC(=O)Nc1cccc(N(C)S(C)(=O)=O)c1)S(C)(=O)=O	-	-	-	-	-	-
CC(=O)N(Cc1ccc(F)cc1)C1=C(NCCc2ccccc2)C(=O)c2ccccc2C1=O	-	-	-	83.4	-	-
CCn1c2ccc(C)cc2c2nc3cc(C(=O)O)ccc3nc21	.	96	-	-	-	-
CC(=O)NCCn1c(SCc2ccccc2C)nc2ccccc2c1=O	-	-	-	-	-	-
Oc1ccc2ccccc2c1/C=N/c1nc2c(s1)CCCC2	-	-	-	80	-	33
CC1CN(Cc2ccccc2)c2ccccc2NC1=S (stereo unspecified)	.	-	-	67	-	-
